Compounds with a hit are over-represented: about 3% of the library has one in this group of screens.
PLCg1 inh – PLC-gamma1 enzyme inhibitors, primary screen, biochemical, fluorescence, purified enzyme | 1-phosphatidylinositol 4,5-bisphosphate phosphodiesterase gamma-1 (Homo sapiens), P19174 | fluorogenic substrate | inhibition, % at 12.2 µM | 370,000 tested, 0.84% active; in the data active = inhibition above about 9.5%
proKLK7 act – proKLK7 zymogen activators, primary screen, biochemical, fluorescence intensity. Kallikrein-7 (Homo sapiens), P49862. purified proKLK7, EDANS-DABCYL substrate fluorescence; 100% is mature enzyme control, 0% vehicle. activation, % at 7 µM. 370,000 tested, 0.9% active;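 active = activation above the mean of all tested compounds plus 3 SD, computed per campaign excluding outliers beyond control limits, cut at about 13% in these data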
DDE Tn7 FP inh – inhibitors of Tn7 peptide binding to fibrin DD(E), primary screen, biochemical, fluorescence polarization, human fibrin, Tn7 probe. 370,000 tested, 0.13% active. Fibrinogen beta chain (Homo sapiens), P02675. AID 720508, 2013. inhibition, % at 8.3 µM. FP displacement of FITC-Tn7 peptide from fibrin DD(E); 0% = median of compound wells per plate;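 active = inhibition above the mean of compounds falling within the control limits plus 3 SD of them, cut at about 14% in these data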;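 note: 0% = plate median of compound wells and 100% = 10 µM Aha-Tn7 peptide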
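Assay system: human fibrin DD(E) protein / Input: 2 µM fibrin DD(E) / Benchmarks: high control of 10 µM Aha-Tn7 peptide / Measured by: fluorescence polarization of the labelled Tn7 tracer / Medium: Tris buffer with calcium and detergent, pH 7.8 / Timing: 10 min compound pre-incubation, 3 h probe incubation at room temperature / Repeats: one replicate per compound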
PLCb3 inh – human PLC-beta3 inhibitors, primary screen, biochemical, fluorescence. 1-phosphatidylinositol 4,5-bisphosphate phosphodiesterase beta-3 (Homo sapiens), Q01970. Purified PLC-beta3, fluorogenic substrate. inhibition, % at 12.2 µM. 370,000 tested, 0.18% active; in the data active = inhibition above about 11%;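 note: 0% = median of compound wells on plate and 100% = full blocker control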
Target sequence (Q01970 whole entry, looked up): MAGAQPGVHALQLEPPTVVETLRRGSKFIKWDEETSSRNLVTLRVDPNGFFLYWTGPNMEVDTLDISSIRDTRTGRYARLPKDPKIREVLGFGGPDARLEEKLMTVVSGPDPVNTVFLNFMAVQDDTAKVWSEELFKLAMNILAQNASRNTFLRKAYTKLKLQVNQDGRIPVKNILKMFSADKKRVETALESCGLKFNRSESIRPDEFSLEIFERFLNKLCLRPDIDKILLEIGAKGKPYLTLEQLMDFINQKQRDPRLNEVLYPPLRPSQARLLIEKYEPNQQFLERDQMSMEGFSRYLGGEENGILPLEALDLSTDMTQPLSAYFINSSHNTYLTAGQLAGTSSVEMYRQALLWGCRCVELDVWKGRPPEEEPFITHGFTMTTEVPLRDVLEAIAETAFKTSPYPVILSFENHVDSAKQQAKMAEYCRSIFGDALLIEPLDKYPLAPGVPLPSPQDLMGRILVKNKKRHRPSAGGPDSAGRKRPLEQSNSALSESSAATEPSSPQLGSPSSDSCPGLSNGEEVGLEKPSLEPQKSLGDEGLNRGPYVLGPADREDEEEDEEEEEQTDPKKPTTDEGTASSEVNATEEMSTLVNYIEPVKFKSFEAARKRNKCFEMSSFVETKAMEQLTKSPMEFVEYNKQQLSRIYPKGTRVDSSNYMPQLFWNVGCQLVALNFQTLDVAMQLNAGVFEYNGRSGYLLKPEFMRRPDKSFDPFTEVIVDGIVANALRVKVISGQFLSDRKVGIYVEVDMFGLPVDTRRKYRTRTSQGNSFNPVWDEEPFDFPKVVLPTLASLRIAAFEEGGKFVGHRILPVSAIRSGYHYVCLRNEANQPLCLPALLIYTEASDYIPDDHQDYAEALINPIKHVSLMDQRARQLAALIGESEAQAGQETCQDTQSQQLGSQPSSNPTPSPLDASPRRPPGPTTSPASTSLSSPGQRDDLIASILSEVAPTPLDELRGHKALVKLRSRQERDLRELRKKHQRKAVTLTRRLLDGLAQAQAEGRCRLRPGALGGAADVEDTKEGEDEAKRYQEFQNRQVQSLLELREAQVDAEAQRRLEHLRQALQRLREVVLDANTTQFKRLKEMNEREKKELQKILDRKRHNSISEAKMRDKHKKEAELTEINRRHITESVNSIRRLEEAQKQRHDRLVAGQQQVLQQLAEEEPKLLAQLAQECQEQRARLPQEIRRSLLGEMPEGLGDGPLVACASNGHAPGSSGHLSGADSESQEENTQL
Tn6 DDE FP – inhibitors of Tn6 peptide binding to fibrin DD(E), primary screen, biochemical, fluorescence polarization, human fibrin, Tn6 probe; 370,000 tested, 0.21% active; Fibrin DD(E) TRITC-Tn6 fluorescence polarization displacement; AID 720509, 2013; inhibition, % at 8.3 µM;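 active = inhibition above a per-campaign cutoff: mean of compounds within control limits plus 3 SD, cut at about 15% in these data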;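 note: 0% = median of all compound wells on the plate and 100% = blocking peptide control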
NRP1-CendR mod – modulators of CendR peptide binding to NRP-1, primary screen, biochemical, fluorescence polarization, uHTS; Neuropilin-1 (Homo sapiens), O14786; FAM-RPARPAR peptide binding to NRP-1; inhibition, % at 25 µM; 360,000 tested, 0.85% active; AID 602438, 2012;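 active = inhibition or corrected inhibition above about 18%, plus a signal ratio from 0.5 to 1.5, limit read from the data, passing the limit was not always enough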
Active calls of the source: *; i = inactive; x = no result shown.

SMILES | PLCg1 inh | proKLK7 act | DDE Tn7 FP inh | PLCb3 inh | Tn6 DDE FP | NRP1-CendR mod
O=C(Nc1nccs1)c1ccccc1N=Cc1ccccc1 | i | 42* | 1 | i | 1 | 17
Cc1ccc(OCCOc2ccc(Cl)cc2Cl)c(Br)n1 | 3 | x | 3 | 0 | -6 | x
COC(=O)C1=C[C@@H]([C@@H](C)[C@H](OC)c2ccccc2Br)[C@@H]2OCCC[C@H]12 | -1 | 0 | 9 | 0 | -4 | x
COc1cc(OC)cc(C(=O)OCC(=O)NCCCc2ccccc2)c1 | 5 | 0 | 0 | -8 | -3 | -1
CCOC(=O)C[C@H]1c2cc(F)ccc2S(=O)(=O)N1C1CCCCC1 | 3 | -1 | -1 | 4 | -1 | 26*
NC(=O)[C@@H]1CCCN1C(=O)[C@H]1O[C@@H](n2ccc(N)nc2=O)[C@H](O)[C@@H]1O | -8 | 1 | -2 | 2 | 9 | x
O=C(N/N=C/c1cccs1)c1[nH]ncc1Br | 12* | 0 | 5 | 3 | -4 | 2
Cc1cc2c(cc1C)-c1nnnn1C(N1CCCCC1)C(=O)N2 (stereo unspecified) | 4 | 0 | 4 | 5 | 6 | 21*
Cc1ccc(-c2nnn(CC(=O)N(CC(=O)NC3CCCC3)c3ccc(F)c(Cl)c3)n2)o1 | -1 | 0 | -2 | 1 | 4 | -2
Cc1ccc(C(=O)COC(=O)c2cc(Cl)ccc2O)cc1[N+](=O)[O-] | -3 | 1 | 6 | -7 | 5 | 45*
Nc1ccc(N=Nc2ccccc2)cc1[N+](=O)[O-] | 8 | 0 | 3 | 6 | -1 | 23*
CCc1ccc(NC(=O)CCn2nc(C)c(S(=O)(=O)N3CCCCC3)c2C)cc1 | 1 | 0 | 2 | -7 | -3 | 24*
COc1ccc2c(c1)CCCN2C(=O)C1CCCN(S(=O)(=O)c2ccccc2)C1 (stereo unspecified) | 1 | 0 | 0 | -3 | 0 | x
CCC(Oc1ccccc1F)C(=O)NCCN1CCOCC1 (stereo unspecified) | 1 | -1 | 7 | -1 | -6 | 3
CN(C)[C@H]1CCN(c2cccc3c2S(=O)(=O)N(C2CC2)CCCO3)C1 | 0 | 0 | -4 | -1 | -9 | x
O=C(N/N=C/C=C\c1cccc([N+](=O)[O-])c1)c1ccccn1 | 3 | 0 | 9 | 6 | 5 | 28*
CCN(CC)C(=O)CC[C@H]1CC[C@]2(CCCN(Cc3cccnc3)C2)O1 | -3 | 0 | 5 | -2 | 3 | x
CC[C@@H](C)[C@@H](C(=O)N1CCN(C(=O)OC(C)(C)C)CC1)n1cc(CCCN=C(NC(=O)OC(C)(C)C)NC(=O)OC(C)(C)C)nn1 | -1 | 1 | 1 | 6 | 1 | 26*
CCN(CC)C(=O)CC[C@H]1CC[C@]2(CCCN(Cc3ccccn3)C2)O1 | 0 | 0 | 6 | 4 | 5 | x
C=CCC[C@H](Cc1ccc(F)cc1)C(=O)OC[C@H](Cc1c[nH]c2ccccc12)NC(=O)[C@@H](CC=C)CC(=O)NCCO | 12* | 1 | -1 | 2 | -12 | 1
CCOc1nc(-c2ccccc2)c2cc(C)ccc2n1 | -179 | -4 | -4 | -259 | 5 | 20*
COc1ccc(CCn2c(C)cc3c(c2=O)C(c2ccncc2)C(C#N)=C(N)O3)cc1OC (stereo unspecified) | -2 | 0 | 0 | -1 | 1 | 19*
CN1CCN(C(=O)c2ccc(N(C)S(=O)(=O)c3cccs3)cc2)CC1 | 1 | -1 | -1 | 0 | -1 | 22*
O=C1c2ccccc2NC(c2ccccc2)N1Cc1ccccc1 (stereo unspecified) | -348 | 9 | 3 | -335 | -9 | -7
Cc1cccc(CCNC(=O)c2ccc(Sc3ccccc3Cl)c([N+](=O)[O-])c2)c1 | 1 | 0 | -8 | 2 | 6 | x
SMILES | PLCg1 inh | proKLK7 act | DDE Tn7 FP inh | PLCb3 inh | Tn6 DDE FP | NRP1-CendR mod
COC(=O)[C@H]1C[C@@]2(c3ccccc3)c3ccccc3N[C@H]2N1 | -3 | 0 | 2 | -1 | -4 | x
COc1cc(OC)cc(C(=O)N2CCCC(Nc3ccc(F)cc3)C2)c1 (stereo unspecified) | -2 | 1 | 2 | -6 | 0 | 22*
Cc1cc(C)cc(N(CC(=O)NC2CCC(C)CC2)S(=O)(=O)c2ccc(C(C)(C)C)cc2)c1 (stereo unspecified) | 1 | 0 | 2 | 0 | -7 | x
Cc1ccc(S(=O)(=O)N2CCN(C(=O)Cc3ccccc3)CC2)cc1C | 0 | 0 | -2 | -9 | 4 | 23*
CC1Cn2c(nnc2-c2cc3ccccc3cc2O)S1 (stereo unspecified) | -259 | -73 | 1 | -352 | -3 | 26*
CC(NCC(=O)Nc1ccccc1C(=O)NC1CC1)c1ccc(S(N)(=O)=O)cc1 (stereo unspecified) | -6 | 0 | 5 | -4 | -5 | 12
COc1ccc(/C=C/C(=O)N(C)Cc2cccs2)cc1S(=O)(=O)N1CCOCC1 | -4 | 0 | 3 | -9 | 6 | 35*
CCCNC(=O)[C@H]1N2C(=O)c3c(ccc(OC)c3OC)C2SC1(C)C (stereo partly specified) | -3 | -2 | -4 | -11 | 1 | 28*
COc1ccc(C(=O)NCCn2cc(SCC(=O)Nc3nnc(C)s3)c3ccccc32)cc1 | x | x | x | x | x | 24*
CCCN(CCC)CCNC(=O)c1cc2c(=O)n(CC)c3ccccc3c2s1 | -59 | 0 | -1 | -92 | -3 | 3
CNc1cncc(-c2ccccc2NC(C)=O)n1 | -78 | 6 | -1 | -98 | -10 | 32*
c1ccc(Cn2c(CNc3nc4ccccc4n3CCN3CCCCC3)nc3ccccc32)cc1 | 1 | 1 | 4 | 5 | 2 | 30*
c1ccc(C2CCC3(CC2)CCC3NCc2cccs2)cc1 (stereo unspecified) | 2 | x | -1 | -2 | -2 | x
CN(Cc1nc2ccccc2c(=O)[nH]1)C(=O)COc1ccccc1Cc1ccccc1 | 1 | 0 | 3 | -11 | 3 | 31*
CCCOc1ncnc2c1sc1nc3c(cc12)COC(C)(C)C3 | 7 | -1 | 2 | -1 | 7 | 3
O=C(CSc1nc2ccccc2n1Cc1ccccc1)NN=Cc1c[nH]c2ccccc12 | 2 | 1 | 3 | 1 | -1 | x
Cc1cc(C)nc(Nc2nc(=O)c3ccccc3s2)n1 | 3 | -1 | -6 | 0 | 5 | 21*
Cc1cc(Cl)ccc1NC(=S)NCc1ccccc1 | 1 | 0 | -8 | 2 | -8 | 2
